Compound activity: PubChem, several laboratories
APJ agonist – activates the human apelin receptor APJ. CHO-K1 APJ PathHunter beta-arrestin, luminescence; 0% DMSO wells, 100% apelin. AID 2520. P35414. activation, % at 20 µM. actives 0.11% (n = 330,000);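 active = activation more than six SD over the plate average, tested at 20 µM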
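Assay system: engineered CHO-K1 APJ arrestin reporter cells; Amount: 1000 CHO-K1 reporter cells seeded per well; Dosing: one dose, 20 µM compound, 1% DMSO; Times: compound stimulation 90 min at 25 °C, detection 60 min; Measured by: luminescent beta-gal fragment complementation, chemiluminescent substrate; Read-out: APJ–arrestin association signal; Controls: DMSO vs Apelin-13 10 nM.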
CXCR6 block – CXCR6 (human) receptor inhibition | O00574 | CHO-K1 PathHunter CXCR6 beta-arrestin, luminescence | inhibition, % at 20 µM | actives 0.36% (n = 360,000) | AID 602244; in the data active = inhibition above about 34%, passing the limit was not always enough;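 also: antagonist mode with CXCL16 agonist at 10 nM final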
NTR1 ag – activates human neurotensin receptor 1; P30989; NTR1-U2OS beta-arrestin-GFP spot imaging, agonist mode; actives 0.17% (n = 330,000); activation, % at 20 µM; AID 493036;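 active = activation at or above 40% of the spot to cytoplasm intensity ratio, with at least 20 cells analyzed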
HTR2A ag – agonists of mouse serotonin 5-HT2A receptor (HTR2A). P35363. CHO-K1 mHTR2A beta-arrestin complementation, luminescence; percent of 30 µM serotonin response. activation, % at 7.6 µM. actives 0.66% (n = 360,000);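 active = activation above a run cutoff, the mean activation of all tested compounds plus 3 SD, cut at about 14% in these data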
APJ antag – APJ receptor antagonism. P35414. CHO-K1 APJ beta-arrestin complementation, luminescence. inhibition, % at 20 µM. actives 0.32% (n = 330,000). AID 2521;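 active = inhibition above about 40% at 20 µM, limit read from the data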;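 also: cells challenged with 10 nM apelin-13 agonist together with compound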
CCR6 antag – blocks CCL20-driven beta-arrestin recruitment at human CCR6; P51684; CHO-K1 CCR6 PathHunter beta-arrestin, luminescence, CCL20-stimulated; inhibition, % at 20 µM; actives 0.49% (n = 340,000);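 active = compounds whose inhibition of the agonist-driven luminescence signal at 20 µM reaches about 50%, limit read from the data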;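 also: cells stimulated with CCL20 at 14 nM final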
Target sequence (P51684 whole entry, looked up): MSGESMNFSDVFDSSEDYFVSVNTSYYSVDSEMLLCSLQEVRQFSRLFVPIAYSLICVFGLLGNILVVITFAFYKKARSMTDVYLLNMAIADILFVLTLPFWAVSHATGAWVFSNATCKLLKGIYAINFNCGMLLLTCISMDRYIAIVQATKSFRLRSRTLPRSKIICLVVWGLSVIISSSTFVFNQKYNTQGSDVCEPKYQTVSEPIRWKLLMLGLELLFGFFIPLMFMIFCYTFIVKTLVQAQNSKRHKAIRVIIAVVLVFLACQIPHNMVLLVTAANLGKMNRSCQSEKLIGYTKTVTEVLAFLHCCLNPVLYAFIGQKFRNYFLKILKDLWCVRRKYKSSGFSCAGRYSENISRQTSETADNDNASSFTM
OPRM1 ag – activates human mu opioid receptor in HTR2A counterscreen; activation, % at 9.3 µM; actives 5.3% (n = 2,300); AID 624380; U2OS OPRM1 beta-arrestin PathHunter, luminescence; DMSO 0%, DAMGO 9.3 µM 100%; shares compounds with HTR2A ag;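 active = mean activation above the mean of DMSO-only wells plus 3 SD, cut at about 0.5% in these data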
HTR2A ag conf – mouse HTR2A agonism confirmed | shares compounds with HTR2A ag | CHO-K1 PathHunter beta-arrestin recruitment, luminescence; DMSO 0%, 30 µM serotonin 100% | activation, % at 7.6 µM | actives 19% (n = 2,300);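 active = mean activation across triplicates above the hit threshold derived in the original primary screen, cut at about 15% in these data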
Hits are given with their value; - = inactive; . = not tested or not shown. The list is not random: actives were taken first. Their share in the collection is about 1.5%.

SMILES | APJ agonist | CXCR6 block | NTR1 ag | HTR2A ag | APJ antag | CCR6 antag | OPRM1 ag | HTR2A ag conf
O=[N+]([O-])c1cccnc1N1CCN(Cc2ccc3c(c2)OCO3)CC1 | - | - | - | 29 | - | - | - | 68
CCC(=O)N1CCN(c2ccc(NC(=O)c3cc4ccccc4o3)cc2Cl)CC1 | - | - | - | - | - | - | . | .
CCOC(=O)C(C(=O)OCC)N(C#N)c1nc(N(C)C)nc(N(C)C)n1 | - | - | - | - | - | - | . | .
CC(C)C(=O)NC(NCC1CCCO1)C(Cl)(Cl)Cl (centres undefined) | - | - | - | 17 | - | - | - | -
O=C(CN1CCN(Cc2cccc(F)c2)CC1)Nc1ccccc1F | - | - | - | - | - | - | . | .
CC(=O)N1CCN(C(=O)c2ccc(Cl)c(NC(=O)c3cccs3)c2)CC1 | - | - | - | 14.7 | - | - | - | -
O=S1(=O)c2ccccc2N=NN1Cc1ccc(Cl)c(Cl)c1 | - | . | - | . | - | . | . | .
Cc1cc(NC(=O)CSc2nnc(-c3ccc(S(=O)(=O)N4CCCC4)cc3)n2C)no1 | - | - | - | 18 | - | - | - | -
COC(=O)C1=C(CS(=O)(=O)c2cc(Cl)ccc2OC)NC(=O)NC1c1ccc(O)c(OC)c1 (centres undefined) | - | - | - | 15 | - | - | - | -
CS(=O)CC(O)(c1ccc(F)cc1)C1CC1 (centres undefined) | . | - | . | - | . | . | . | .
COc1ccccc1NC(=S)N(CCc1c(C)[nH]c2ccccc12)Cc1cccs1 | - | - | - | 16 | - | - | - | -
CCOC(=O)c1ccc(CNC(=O)c2cc(COc3ccccc3SC)on2)o1 | - | - | - | - | - | - | . | .
O=Nc1ccc(NOC(=O)c2ccccc2Br)cc1 | - | - | - | - | - | - | . | .
CN(C)CCN1CCN(C2CN(Cc3cn(Cc4ccccc4)nn3)S(=O)(=O)C2)CC1 (centres undefined) | . | - | . | 20 | . | . | - | -
COc1cc(NC(=O)Nc2nc(C(N)Cc3ccc(C(F)(F)F)cc3)cs2)cc(OC)c1OC (centres undefined) | . | - | . | 42.2 | . | . | - | 28.9
CC(=O)Nc1ccc(S(=O)(=O)N2CCN(C(=O)Cc3ccccc3)CC2)cc1 | - | - | - | 17.0 | - | - | - | -
CCCCn1c(N)c(N(CC)C(=O)CCNC(=O)NC23CC4CC(CC(C4)C2)C3)c(=O)[nH]c1=O | - | - | - | - | - | - | . | .
Cc1ccc([C@@H]2[C@@H]3C(=O)N(c4ccccc4)C(=O)[C@@H]3[C@]3(C)C(=O)N(Cc4ccc(-c5ccccc5)cc4)CC(=O)N23)o1 | - | - | - | - | - | - | . | .
COc1cc(C)nc(NS(=O)(=O)c2ccccc2Cl)n1 | - | - | - | 31 | - | - | - | -
Cc1cc(C)c(N=C2C(=O)Nc3ccccc32)c(C)c1 | - | - | - | - | - | - | . | .
CCOP(=O)(OCC)C(Nc1ccc(OC)cc1)c1ccco1 (centres undefined) | - | - | - | 18.8 | - | - | - | -
O=c1c2ccccc2c(/C=N/c2n[nH]c(CCCO)n2)c(O)n1-c1ccccc1Cl | - | - | - | - | - | - | . | .
CC(=O)N1CCCC(C)(C(=O)Nc2ccc3oc(C)nc3c2)C1 (centres undefined) | . | - | . | - | . | . | . | .
Cc1ccc(S(=O)(=O)CCC(=O)OCCOc2ccc(Br)cc2)cc1 | . | - | . | - | . | . | . | .
CCOc1ccc(C(=O)C(CCC(CN(C)C)C(=O)c2ccc(OCC)cc2)CN(C)C)cc1 (centres undefined) | . | - | . | - | . | - | . | .
SMILES | APJ agonist | CXCR6 block | NTR1 ag | HTR2A ag | APJ antag | CCR6 antag | OPRM1 ag | HTR2A ag conf
COc1cccc(/C=C2\C(=O)N(c3cccc(C)c3)C(=O)c3ccccc32)c1 | - | - | - | - | - | - | . | .
COc1ccc(CN2CCN(c3ncccn3)CC2)c(C)c1C | - | - | - | 34 | - | - | - | 130
Cc1ccccc1C(=O)NC(NCC1CCCO1)C(Cl)(Cl)Cl (centres undefined) | - | - | - | - | - | - | . | .
Cc1nc2ccc(S(=O)(=O)CCC(=O)NCc3ccc(Cl)cc3)cc2s1 | . | - | . | 21 | . | . | - | -
CC(C)N=c1scc(-c2cccs2)n1/N=C/c1ccc(O)c(O)c1O | - | - | - | 14.6 | - | - | 1.1 | 17.8
O=C(c1ccc(NC2=NC3CS(=O)(=O)CC3S2)cc1)N1CCN(c2ccccc2F)CC1 (centres undefined) | - | - | - | 24 | - | - | - | -
COC(=O)[C@H]1C[C@@]2(O)CN(S(=O)(=O)c3ccc(C)cc3)C[C@@]2(OC(=O)NCc2ccccc2F)C[C@H]1C(=O)OC | . | - | . | 19 | . | . | - | -
Cc1ccc(OCCC(=O)OCC(=O)Nc2ccc(F)cc2)cc1 | - | - | - | - | - | - | . | .
COC(=O)CN=Cc1c(C)[nH]n(-c2ccccc2)c1=O | - | - | - | - | - | - | . | .
Cc1cc(C=O)c(C)n1-c1ccc(N2CCOCC2)cc1 | - | - | - | 16 | - | - | - | -
CN(C)S(=O)(=O)c1cccc(NC(=O)c2ccccc2SCC(=O)N2CCCC2)c1 | . | - | . | - | . | . | . | .
O=[N+]([O-])c1ccc2ncnc(N3CCN(Cc4ccc5c(c4)OCO5)CC3)c2c1 | - | - | - | 31 | - | - | - | 73
NS(=O)(=O)c1ccc(NC(=S)N2CCN(Cc3ccc(Cl)c(Cl)c3)CC2)cc1 | - | - | - | - | - | - | . | .
O=C(CN1CCN(c2ccccn2)CC1)Nc1cccc(S(=O)(=O)N2CCCC2)c1 | - | - | - | 19 | - | - | - | 69
Cn1c(SCC(=O)NN2C(=O)NC(C)(c3ccccc3)C2=O)nnc1-c1ccncc1 (centres undefined) | - | - | - | - | - | - | . | .
COc1ccccc1NS(=O)(=O)c1cccc(C(=O)NNC(=O)c2ccc(O)c(Cl)c2)c1 | - | - | - | 15.8 | - | - | - | -
CC1=CC(=O)c2ccccc2C1=O | - | - | - | - | - | - | . | .
COc1cc(C=c2c3ccccc3n3c2cc(-c2ccccc2)[n+]3C)cc(OC)c1OC | . | - | . | - | . | - | . | .
CCOc1cc(CN2CCN(c3ncccn3)CC2)ccc1OC | - | - | - | 22 | - | - | - | 50
COC(=O)c1ccc(COC(=O)C(CCSC)NC(=O)COc2ccccc2)cc1 (centres undefined) | - | - | - | - | - | - | . | .
CCCC(=O)N1CCCC1(C)C(=O)NCCc1ccccn1 (centres undefined) | . | - | . | 22 | . | . | - | -
c1ccc(Nc2nc(N3CCCCC3)nc(N3CCNCC3)n2)cc1 | - | - | - | 55 | - | - | - | 31
